Usually IC50 stands for the point on the concentration scale where inhibition reaches its midpoint. For orientation: Ki means the dissociation constant of the complex between target and ligand, obtained from inhibition or displacement. Read a high Ki as a looser hold on the target.

The values below come from ChEMBL document CHEMBL4396879, “Conjugation of Short Peptides to Dibenzodiazepinone-Type Muscarinic Acetylcholine Receptor Ligands Determines M2R Selectivity” (J Med Chem, 2019).

Molecules are shown by their SMILES.

A short description of data set [1]: Stability of the compound in human plasma:PBS of pH 7.4 (1:2) assessed as intact compound at 100 uM incubated for 1 hr by LC-MS analysis. In kind it is ADME, cell-free. To be noted: plasma diluted with PBS (1:2), read-out: Stability. In a few lines: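 Compound added at 100 μM (from 5 mM stock in acetonitrile/0.04% TFA 3:7) to heparinized human plasma/PBS pH 7.4 (1:2 v/v) with 10 μM 1-methyl-D-tryptophan as internal standard. Incubated shaking at 37 °C in triplicate. Aliquots were EtOH/acetonitrile-precipitated and analysed by RP-HPLC at 220 nm, with recovery correction against four-point calibrations.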

A short description of data set [2]: Stability of the compound in human plasma used as 1:2 ratio of plasma to pH 7.4 PBS assessed as intact compound at 100 uM incubated for 6 hr […]. In kind it is ADME, cell-free. To be noted: plasma diluted with PBS (1:2), read-out: Stability.
In data set [3] the target is T1, Muscarinic acetylcholine receptor M2 (Homo sapiens, UniProt P08172).
T1 sequence (P08172 whole entry): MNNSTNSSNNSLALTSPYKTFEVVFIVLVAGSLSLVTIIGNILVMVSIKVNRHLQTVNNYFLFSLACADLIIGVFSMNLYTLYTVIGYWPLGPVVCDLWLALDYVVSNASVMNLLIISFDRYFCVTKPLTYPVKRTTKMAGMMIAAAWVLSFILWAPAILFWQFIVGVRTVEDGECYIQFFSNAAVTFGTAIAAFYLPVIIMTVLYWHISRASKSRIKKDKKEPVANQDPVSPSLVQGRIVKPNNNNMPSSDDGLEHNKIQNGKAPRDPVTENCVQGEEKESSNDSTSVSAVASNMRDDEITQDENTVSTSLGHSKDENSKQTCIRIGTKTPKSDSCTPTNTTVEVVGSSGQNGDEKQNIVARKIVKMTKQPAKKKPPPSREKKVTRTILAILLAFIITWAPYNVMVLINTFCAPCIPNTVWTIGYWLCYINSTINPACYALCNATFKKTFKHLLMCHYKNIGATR
The data set can be described thus: Competitive displacement of [3H]-NMS from human muscarinic M2 receptor expressed in CHO-K9 cells using 0.2 nM [3H]-NMS after 3 hrs by microbeta2 scintillation counting method. The data set is classed as cell-based. In a few lines: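 Intact CHO-hM2R cells (90-100% confluent) incubated 3 h at 22 ± 1 °C in L15 medium with 1% BSA and 0.2 nM [3H]NMS. […] Cells were lysed in urea/acetic acid/Triton-X-100 and radioactivity was counted. Ki via Cheng-Prusoff.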
For orientation: In a radioligand displacement assay an active substance lowers the binding of a labelled ligand.

The nature of data set [4]: Stability of the compound in human plasma used as 1:2 ratio of plasma to pH 7.4 PBS assessed as intact compound at 100 uM incubated for 24 hr […]. To be noted: plasma diluted with PBS (1:2), read-out: Stability. In kind it is ADME, cell-free.
The target in data set [5] is T2, Muscarinic acetylcholine receptor M2 (Homo sapiens) (UniProt P08172).
T2 sequence (whole entry): T1 sequence (P08172 whole entry)
Kind of data set: Competitive displacement of [3H]-NMS from human muscarinic M2 receptor expressed in CHO-K9 cells using 2 nM [3H]-NMS after 3 hrs by microbeta2 scintillation counting method relative to control. The data set is classed as cell-based. A digest of the protocol:
(§1)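 Intact CHO-hM2R cells incubated at 22 °C with a high [3H]NMS concentration (2 nM). […] Curves were fitted by four-parameter logistic fits. Mean ± SEM from ≥4 experiments in triplicate.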

The target in data set [6] is T1, Muscarinic acetylcholine receptor M2. The data set can be described thus: Competitive displacement of [3H]-NMS from human muscarinic M2 receptor expressed in CHO-K9 cells using 2 nM [3H]-NMS after 3 hrs by microbeta2 scintillation counting method. In kind it is cell-based. A digest of the protocol:
as §1

The target in data set [7] is Muscarinic acetylcholine receptor M2 and M4 (Homo sapiens) (UniProt P08173+P08172). The data set can be described thus: Selectivity ratio of Ki for human muscarinic M4 receptor expressed in CHO-K9 cells to Ki for human muscarinic M2 receptor expressed in CHO-K9 cells. The data set is classed as cell-based. A digest of the protocol:
(§2)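 Ratio of mean Ki values. Each Ki came from an individual [3H]NMS competition experiment at the given CHO-hMxR subtype, converting IC50 to Ki by Cheng-Prusoff before averaging.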

Data set [8] has as its target T3, Muscarinic acetylcholine receptor M4 (Homo sapiens, UniProt P08173).
T3 sequence (P08173 whole entry): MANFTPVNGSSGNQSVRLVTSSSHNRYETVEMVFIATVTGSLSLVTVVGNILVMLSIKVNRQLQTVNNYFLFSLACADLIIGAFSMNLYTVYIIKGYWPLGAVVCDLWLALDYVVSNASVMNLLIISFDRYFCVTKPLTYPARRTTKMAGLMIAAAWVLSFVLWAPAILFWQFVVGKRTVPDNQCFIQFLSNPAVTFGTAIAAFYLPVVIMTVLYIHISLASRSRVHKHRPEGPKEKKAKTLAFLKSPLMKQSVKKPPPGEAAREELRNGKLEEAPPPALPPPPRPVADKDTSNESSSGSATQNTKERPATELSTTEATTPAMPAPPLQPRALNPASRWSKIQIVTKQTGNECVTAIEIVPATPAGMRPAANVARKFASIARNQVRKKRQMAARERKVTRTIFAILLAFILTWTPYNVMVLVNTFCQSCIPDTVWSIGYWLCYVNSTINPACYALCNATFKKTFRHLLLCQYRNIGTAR
The data set can be described thus: Displacement of [3H]-NMS from human muscarinic M4 receptor expressed in CHO-K9 cells after 3 hrs by microbeta2 scintillation counting method. The data set is classed as cell-based. In a few lines: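 [3H]NMS competition binding on intact CHO-hMxR cells in L15 medium with 1% BSA, 3 h at 22 ± 1 °C with gentle shaking. [3H]NMS was 0.2 nM (M1, M2, M3), 0.1 nM (M4) or 0.3 nM (M5). […] Cells were lysed in urea/acetic acid/Triton and counted by liquid scintillation. Ki from Cheng-Prusoff. Triplicates, ≥3 experiments.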

The target in data set [9] is Muscarinic acetylcholine receptors; M2 & M3 (Homo sapiens) (UniProt P20309+P08172). Kind of data set: Selectivity ratio of Ki for human muscarinic M3 receptor expressed in CHO-K9 cells to Ki for human muscarinic M2 receptor expressed in CHO-K9 cells. In kind it is cell-based. In a few lines: as §2
Data set [10] has as its target T2, Muscarinic acetylcholine receptor M2 (Homo sapiens). The data set can be described thus: (§3) Antagonist activity at human muscarinic M2 receptor expressed in HEK293 cells co-expressing HA-Galphaq/i5 assessed as inhibition of carbachol-induced IP1 accumulation pre-incubated for 30 mins followed by carbachol addition and measured after 1 hr by HTRF assay. In kind it is functional, cell-based. In a few lines:
(§4)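 HEK-293 cells transiently cotransfected (receptor plus HA-tagged Gαqi5), detached after 1 day and seeded at 10,000 cells/well for 24 h at 37 °C. Duplicates.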
Background: Time-resolved FRET reads energy transfer from a long-lived donor to a nearby acceptor.

The target in data set [11] is T1, Muscarinic acetylcholine receptor M2. The data set is described as §3. In kind it is functional, cell-based. In a few lines:
as §4

With `CC(=O)N[C@@H](CCCCN)C(=O)N[C@@H](C)C(=O)N[C@@H](CCCNC(=N)N)C(=O)NCCN1CCN(CCCCC2CCN(CC(=O)N3c4ccccc4NC(=O)c4ccccc43)CC2)CC1`, the remaining at 1 h, 100 µM in data set [1] is above 99%. For the same molecule, the remaining at 6 h, 100 µM in [2] was above 99%. Also, the IC50 in data set [3] was 0.191 nM; in data set [6], 1.78 nM; in data set [11], 10.5 nM. In addition, the figures for the Ki in [3], in data set [6] and in [8] were 0.0631 nM, 0.0794 nM and 2.09 nM, respectively. Moreover, in data set [4], the remaining at 24 h, 100 µM was above 99%. In addition, the Activity in data set [5] was above 95%. For the same molecule, the figures for the Ratio Ki in [7] and in data set [9] were 40 and 1800, respectively. For the same molecule, the inhibition result in [10] is “Dose-dependent effect”.

As to `CC(=O)N[C@@H](CCCCN)C(=O)N[C@@H](CCCNC(=N)N)C(=O)NCCCCC1CCN(CC(=O)N2c3ccccc3NC(=O)c3ccccc32)CC1`, the remaining at 1 h, 100 µM in data set [1] amounted to 99%. Also, the remaining at 6 h, 100 µM in [2] was above 99%. Also, the results for the IC50 in data set [3], in data set [6] and in data set [11] were 3.31 nM, 41.7 nM and 93.3 nM, respectively. Also, the Ki in [3] is 1.07 nM; in [6], 2.04 nM; in [8], 61.7 nM. Besides, the remaining at 24 h, 100 µM in [4] was above 99%. The Activity in data set [5] is above 95%. Moreover, the Ratio Ki in data set [7] is 60; in [9], 6500. Besides, the inhibition entry in [10] is “Dose-dependent effect”.
